# T cruzi growth-1: T. cruzi intracellular proliferation inhibitors, primary screen, cell-based, beta-gal Tulahuen parasites, NIH3T3 host, luminescence; T. cruzi beta-gal in NIH3T3, GalScreen luminescence, 90 h; inhibition, % at 8.34 µM; 77,000 tested, 5.9% active; AID 624255, 2012;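 active = mean inhibition above about 93%, with at least 55% of replicates each passing it, limit read from the data, passing the limit was not always enough; inconclusive = only one of those two conditions holds; inactive = neither condition holds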
# GASC1 inh: inhibitors of GASC-1 (KDM4C) histone demethylase, primary screen, biochemical, single concentration HTS; 96,000 tested, 0.15% active; Lysine-specific demethylase 4C (Homo sapiens), Q9H3R0; GST-KDM4C 2-372, H3K9me3 peptide, LANCE TR-FRET; inhibition, % at 12.5 µM; AID 720574, 2013;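 active = mean replicate inhibition above about 25%, with at least 55% of replicates also reaching it, limit read from the data, passing the limit was not always enough; inconclusive = only one of those two conditions met; inactive = neither condition met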
#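 reagent = H3K9me3 peptide substrate, Fe(II), 2-oxoglutarate | system = GST-tagged GASC-1 (JMJD2C) catalytic fragment, aa 2-372 | amount = enzyme final amount 10 nM | read-out = Fall in 671/618 emission ratio as inhibition | medium = HEPES buffer, pH 7.5, plus ascorbate | schedule = 30 min reaction, 60 min detection, RT | measured by = LANCE TR-FRET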
# IDH1 R132H inh: inhibitors of IDH1 R132H reductase, primary screen, biochemical, plate reader, single point; inhibition, % at 10 µM; Isocitrate dehydrogenase [NADP] cytoplasmic (Homo sapiens), O75874; 70,000 tested, 0.18% active; diaphorase/resazurin fluorescence, 60 min; in the data active = inhibition above about 34%; inconclusive = no clear call, values can overlap the other calls; inactive = below about 11%;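 also: 0% = DMSO and 100% = no enzyme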
# Target sequence (O75874 whole entry R132H): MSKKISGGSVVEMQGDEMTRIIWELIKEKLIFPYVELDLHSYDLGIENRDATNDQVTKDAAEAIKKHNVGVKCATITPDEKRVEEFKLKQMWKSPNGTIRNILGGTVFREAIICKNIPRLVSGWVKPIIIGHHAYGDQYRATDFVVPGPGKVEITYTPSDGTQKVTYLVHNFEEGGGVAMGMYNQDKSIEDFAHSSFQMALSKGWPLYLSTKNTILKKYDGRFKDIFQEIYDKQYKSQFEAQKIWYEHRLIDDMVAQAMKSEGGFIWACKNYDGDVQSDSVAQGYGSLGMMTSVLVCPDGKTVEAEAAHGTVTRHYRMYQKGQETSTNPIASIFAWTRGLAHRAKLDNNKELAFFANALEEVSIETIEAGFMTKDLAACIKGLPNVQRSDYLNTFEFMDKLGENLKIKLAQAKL
# T cruzi growth-2: T. cruzi intracellular proliferation inhibitors, confirmation, cell-based, NIH3T3 host, beta-gal parasite, luminescence, cherry-pick; shares compounds with T cruzi growth-1; T. cruzi beta-gal in NIH3T3, GalScreen luminescence, 90 h; inhibition, % at 8.35 µM; 5,600 tested, 72% active;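 active = mean replicate inhibition above about 95% and at least 55% of replicates individually reaching it, limit read from the data; inconclusive = only one of the two criteria is met; inactive = neither criterion is met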
# T cruzi growth-3: inhibitors of intracellular T. cruzi replication, confirmation, NIH3T3 host cells, beta-gal parasites, cherry-pick, set 2. shares compounds with T cruzi growth-1. T. cruzi beta-gal in NIH3T3, GalScreen luminescence, 90 h. inhibition, % at 2.09 µM. 5,600 tested, 21% active. AID 651740, 2012;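 active = mean inhibition above about 95%, with at least 55% of replicates also reaching it, limit read from the data; inconclusive = meets just one of the two conditions; inactive = meets neither condition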;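 also: plate controls were neutral control median for no effect and positive control median for full effect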
# NIH3T3 tox: cytotoxicity in mouse NIH/3T3 fibroblasts, confirmation, cytotoxicity control for T. cruzi proliferation inhibitor project, cell-based, cherry-pick, single point; cytotoxicity (signal decrease), % at 8.35 µM; 5,600 tested, 14% active; AID 651742, 2012; shares compounds with T cruzi growth-1; NIH/3T3 viability, CellTiter-Glo ATP luminescence, 90 h;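 active = mean signal decrease across replicates above about 35% based on untreated-well scatter, with enough replicates individually passing, limit read from the data; inconclusive = no rule stated though some were filed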;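 also: 0% = median of neutral control wells and 100% = median of positive control wells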
# 3T3 cytotox 2: NIH/3T3 fibroblast cytotoxicity, confirmation, cytotoxicity control, cell-based, cherry-pick, single point, set 2 | NIH/3T3 viability, CellTiter-Glo ATP luminescence, 90 h | inhibition, % at 24.9 µM | 5,600 tested, 56% active | shares compounds with T cruzi growth-1;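 active = mean loss of cell viability signal at or above a set limit, and enough replicates individually reaching it; inconclusive = meets only the mean limit or only the replicate share; inactive = meets neither condition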;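 also: 0% = median of neutral control wells and 100% = median of positive control wells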
# Active calls of the source: *; u = inconclusive; x = no result given; ! = not confirmed by another sample. Many of the other results were omitted from the sample, so hits are more common in it than they were.
SMILES,T cruzi growth-1,GASC1 inh,IDH1 R132H inh,T cruzi growth-2,T cruzi growth-3,NIH3T3 tox,3T3 cytotox 2
C[C@@H]1CN([C@H](C)CO)S(=O)(=O)c2ccc(C#Cc3ccccc3)cc2O[C@@H]1CN(C)S(=O)(=O)c1ccccc1F,122*,-2,0,105*,106*,25,52*
C[C@@H]1CCCCO[C@@H](CN(C)S(=O)(=O)c2cccs2)[C@@H](C)CN([C@H](C)CO)C(=O)c2cc(NS(=O)(=O)c3ccc(F)cc3)ccc2O1,10,-1,x,x,x,x,x
CN(C)C(=O)c1cccc(-c2ccc3c(c2)[C@@H]2[C@@H](CCN2C(=O)C2CCCC2)[C@@H](CO)N3)c1,x,1,x,x,x,x,x
CCC(=O)N1CC[C@@H]2[C@H]1c1cc(C#Cc3ccc(F)cc3)ccc1N[C@@H]2CO,51,0,x,x,x,x,x
N#C[C@H]1[C@H](c2ccc(-c3ccc(F)cc3)cc2)[C@H](CO)N1C(=O)Cc1ccccc1,88,-2,x,x,x,x,x
COc1ccc(-c2ccc3c(c2)O[C@@H](CN(C)Cc2cccnc2)[C@@H](C)CN([C@@H](C)CO)S3(=O)=O)cc1,x,0,2,x,x,x,x
C[C@@H]1CN([C@@H](C)CO)S(=O)(=O)c2ccc(C#Cc3ccccc3)cc2O[C@H]1CN(C)C(=O)Cc1ccccn1,72,-4,-2,x,x,x,x
Cc1cc(C(=O)Nc2cccc3c2O[C@@H](CN(C)Cc2ccc(C(=O)Nc4ccccc4N)cc2)[C@@H](C)CN([C@@H](C)CO)C3=O)n(C)n1,101*,0,1,102*,74,-4,28
CCCC#Cc1ccc([C@@H]2[C@H](CO)N3CCCCN(Cc4cccnc4)C[C@@H]23)cc1,103*,-1,x,105*,81,29,104*
COc1ccc(CN(C)C[C@@H]2OCCCC[C@H](C)Oc3ccc(NC(=O)Nc4ccc5c(c4)OCO5)cc3C(=O)N([C@@H](C)CO)C[C@@H]2C)cc1,102*,-1,x,100*,91,68*,80*
Cc1noc(C)c1NC(=O)Nc1ccc2c(c1)C(=O)N([C@@H](C)CO)C[C@@H](C)[C@@H](CN(C)C)O2,x,-1,0,x,x,x,x
COc1cccc(C#Cc2ccc3c(c2)O[C@H](CN(C)S(=O)(=O)c2ccccc2F)[C@H](C)CN([C@H](C)CO)S3(=O)=O)c1,130*,5,0,107*,107*,8,38*!
C/C=C/c1ccc([C@H]2[C@@H](CO)N3CCCCN(S(=O)(=O)c4cccc(C)c4)C[C@H]23)cc1,102*,0,x,101*,90,18,104*
C[C@H](O)C#Cc1ccc2c(c1)O[C@H](CN(C)Cc1cncnc1)[C@@H](C)CN([C@@H](C)CO)S2(=O)=O,-40,7,-2,x,x,x,x
CO[C@H](CN(C)C(=O)c1ccccc1F)[C@H](C)CN([C@@H](C)CO)S(=O)(=O)c1ccc(C)cc1,24,-1,0,x,x,x,x
C/C=C/c1ccc2c(c1)O[C@@H](CN(C)Cc1cncnc1)[C@@H](C)CN([C@H](C)CO)S2(=O)=O,x,1,1,x,x,x,x
CC(C)NC(=O)Nc1ccc2c(c1)C(=O)N([C@@H](C)CO)C[C@@H](C)[C@@H](CN(C)CC1CCCCC1)OCCCC[C@@H](C)O2,53,0,2,x,x,x,x
CCCC#Cc1ccc2c(c1)O[C@@H](CN(C)Cc1cncnc1)[C@@H](C)CN([C@@H](C)CO)S2(=O)=O,44,-1,0,x,x,x,x

# Screening data: PubChem, Broad Institute
